Compounds with a hit are over-represented: about 1.1% of the library has one in this group of screens.
CDK5 inh – inhibitors of human CDK5/p35 kinase | Recombinant CDK5/p35, ADP-Glo luminescence, 60 min | inhibition, % at 10 µM | 330,000 compounds, 0.01% hits | Q00535+Q15078;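 active means highest replicate inhibition of at least 50% and at least 75% of replicates reaching 50%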
GSK3 alpha inh – blocks human GSK-3 alpha kinase; P49840; ADP-Glo luminescence, 60 min; inhibition, % at 10 µM; 320,000 compounds, 0.1% hits;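 active means more than half of replicates show inhibition above 20%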;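 further: GST-tagged GSK-3 alpha with peptide substrate and 25 µM ATP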
SR-BI uptake up – enhances SR-BI lipid uptake from DiI-HDL | activation, % at 12.5 µM | CHO ldlA[mSR-BI] cells, DiI-HDL uptake fluorescence, 3 h; 100 = double the neutral-control signal | AID 504775 | 320,000 compounds, 0.096% hits;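 active means mean replicate activation of at least 60% and every replicate at or above 60%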
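Material: SR-BI-overexpressing, LDLR-lacking CHO cells; schedule: compound exposure 3 h, 37 °C; reagent: DiI-labelled HDL at 10 µg/mL final; technique: bottom-read fluorescence, 550/595 nm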
SR-BI HDL uptake – blocks mouse SR-BI lipid uptake from DiI-HDL. ldlA[mSR-BI] CHO cells, DiI-HDL uptake fluorescence, 3 h. inhibition, % at 12.5 µM. 320,000 compounds, 0.96% hits. AID 488896;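 active means mean replicate inhibition of at least 70% and a set share of replicates each scoring 70 or more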
Target sequence (Q61009 whole entry, looked up): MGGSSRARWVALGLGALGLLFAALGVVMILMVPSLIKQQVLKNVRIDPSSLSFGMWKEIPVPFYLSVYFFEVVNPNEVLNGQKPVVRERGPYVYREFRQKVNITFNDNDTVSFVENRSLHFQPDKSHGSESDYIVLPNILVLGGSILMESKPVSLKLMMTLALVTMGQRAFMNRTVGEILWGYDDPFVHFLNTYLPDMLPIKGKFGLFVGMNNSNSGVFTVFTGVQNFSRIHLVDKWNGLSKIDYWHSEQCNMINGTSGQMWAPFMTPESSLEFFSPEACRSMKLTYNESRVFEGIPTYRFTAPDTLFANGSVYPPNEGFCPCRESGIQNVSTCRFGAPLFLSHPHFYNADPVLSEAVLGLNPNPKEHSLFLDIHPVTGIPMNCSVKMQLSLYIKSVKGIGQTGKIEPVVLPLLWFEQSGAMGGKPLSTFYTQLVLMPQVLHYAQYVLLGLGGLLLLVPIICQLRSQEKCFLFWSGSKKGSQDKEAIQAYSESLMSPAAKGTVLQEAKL
GSK3beta inhib – blocks human GSK3beta kinase activity. P49841. GST-GSK3beta kinase, ADP-Glo luminescence, 60 min; hits give low values. activity score (negative = inhibition), % at 10 µM. 300,000 compounds, 0.038% hits;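 active means more than half of replicate wells score below -50%, meaning over 50% inhibition versus plate controls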
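Assay system: GST-fused GSK3beta enzyme, cell-free / Medium: Tris pH 7.5 buffer with MgCl2, DTT, BSA, heparin / Also added: peptide substrate plus 25 µM ATP (final) / Compound: 10 µM single point / Timing: kinase reaction with compound 60 min at room temperature / Detection: ADP-Glo luminescence / Benchmarks: DMSO neutral wells and GW8510 at 20 µM as positive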
Large screens that a line does not name were inactive.

COc1ccccc1/C=C1\SC(=S)N(CCC(=O)NNC(=O)c2ccccc2O)C1=O	SR-BI HDL uptake 124 (no result: SR-BI uptake up)
CCN(CC(=O)Nc1ccc(C)c(S(=O)(=O)N2CCOCC2)c1)Cc1ccccc1	none
C/C(=N/Nc1ccc([N+](=O)[O-])cc1)c1c[nH]c2ccccc12	SR-BI HDL uptake 127
Cc1cc(C(C#N)c2ccccc2F)n2ncnc2n1 (configuration not stated)	GSK3 alpha inh 55
CN(C(=O)c1cccc(NC(=O)Cc2ccc(NC(=O)C3CCCN(C(=O)C4CCCC4)C3)cc2)c1)C1CCCCC1 (configuration not stated)	SR-BI HDL uptake 83 (no result: GSK3 alpha inh, GSK3beta inhib)
CN1/C(=C/C2CC(=O)NC2=O)C(C)(C)c2ccccc21 (configuration not stated)	GSK3 alpha inh 65 (no result: GSK3beta inhib)
Cc1ccc(S(=O)(=O)Nc2cccc3c2O[C@H](CN(C)C(=O)Nc2cccc4ccccc24)[C@H](C)CN([C@H](C)CO)C3=O)cc1	none (no result: GSK3beta inhib)
C=CCCC(=O)Nc1ccc(Br)cn1	SR-BI HDL uptake 89
CC1CCN(S(=O)(=O)c2ccc3c(c2)oc(=O)n3CC(=O)N2c3ccccc3CC2C)CC1 (configuration not stated)	SR-BI HDL uptake 73
Cc1cc(C(C#N)c2ccccc2)n2ncnc2n1 (configuration not stated)	none (no result: SR-BI uptake up, SR-BI HDL uptake, GSK3beta inhib)
CCCCNc1c(-c2ccc(OC)c(Sc3ccc(OC)cc3)c2)nc2ccccn12	none
CCC(=O)Nc1sc2c(c1C(N)=O)CCN(C(C)=O)C2	none
CC(=O)c1c(C)[nH]c(C(=O)CN2CCN(S(=O)(=O)c3ccccc3)CC2)c1C	none (no result: GSK3beta inhib)
CN(C(=O)Nc1cccc(C(F)(F)F)c1)C1CCCCC1	none
CC(C)C1Oc2ccccc2N(CC(=O)N(Cc2ccccn2)C2CC2)C1=O (configuration not stated)	SR-BI uptake up 369
CCOC(=O)c1sc(-c2ccc(Br)cc2)cc1N	none
COc1ccccc1OCCn1cc(/C=N/NC(=O)c2ccncc2)c2ccccc21	none
O=C1Cc2ccccc2N1c1ccccc1	none
CCCS(=O)(=O)N1CCC(C(=O)N2CCOCC2)CC1	SR-BI uptake up 68
O=C(Nc1ccc(N2CCCC2)c(Cl)c1)c1ccc([N+](=O)[O-])cc1	SR-BI HDL uptake 75 (no result: GSK3 alpha inh)
COC(=O)c1ccc(C2c3c(oc4ccc(Cl)cc4c3=O)C(=O)N2CCN2CCOCC2)cc1 (configuration not stated)	none
O=S(=O)(NC1C2CC3CC(C2)CC1C3)c1ccc(F)cc1 (configuration not stated)	none (no result: GSK3 alpha inh, GSK3beta inhib)
O=c1c(C=NCC2CCCO2)c(-c2ccccc2)[nH]n1-c1ccc([N+](=O)[O-])cc1 (configuration not stated)	none (no result: SR-BI uptake up, SR-BI HDL uptake)
CCN(C(=O)c1ccc2c(Cl)c3c(nc2c1)CCC3)c1ccc(C)c(C)c1	SR-BI HDL uptake 86
COc1ccc(C(CNC(=O)c2cccc(NC(=O)c3cccs3)c2)N2CCCC2)cc1 (configuration not stated)	none (no result: GSK3beta inhib)
Cc1ccc(-n2nc3c(=O)n(CC(=O)NC(C)CCc4ccccc4)nc(C)c3c2C)cc1 (configuration not stated)	none
Cc1cc(C)cc(OCCCCn2cncn2)c1	none
COCCn1ccc2c(OCC(=O)NCCc3ccccc3)cccc2c1=O	none
Cc1csc(=O)n1CCC(=O)OC(C)C(=O)NCc1ccccc1 (configuration not stated)	none (no result: GSK3 alpha inh, SR-BI uptake up, SR-BI HDL uptake, GSK3beta inhib)
Cc1cccc(NC(=O)C2CCN(C(=O)[C@@H]3Cc4ccccc4CN3)CC2)c1	none
O=C(CCn1c(=S)[nH]c2cc3c(cc2c1=O)OCO3)NCc1ccccc1Cl	none
O=C1CCN(Cc2ccccc2)S(=O)(=O)c2c(F)cc(F)cc21	none (no result: GSK3beta inhib)
CCC(=O)N1CCc2cc(S(=O)(=O)N3CCCCCC3)ccc21	none (no result: GSK3beta inhib)
CN(C)c1ccc(C=NNC(=O)c2cccc3ccccc23)c(Cl)c1	SR-BI HDL uptake 75 (no result: GSK3 alpha inh, GSK3beta inhib)
CC(=O)c1cccc(NC(=O)c2cc(S(=O)(=O)N3CCOCC3)cs2)c1	SR-BI HDL uptake 78
N#CCCN1CCCc2cc(N=Nc3ccc(C(F)(F)F)cc3)ccc21	SR-BI HDL uptake 98
O=C1CC(=Nc2ccccc2)NN1c1ccccc1	SR-BI HDL uptake 108
C/C(=N\Nc1ccc([N+](=O)[O-])cc1)c1ccc2c(c1)OCO2	none
CC1CCN(C(=O)Cn2nnc(-c3cccs3)n2)CC1	none
COc1ccccc1CCNC(=O)c1cccc(NC(=O)CC2SC(N3CCCCC3)=NC2=O)c1 (configuration not stated)	SR-BI HDL uptake 80 (no result: GSK3 alpha inh, GSK3beta inhib)
N#Cc1nc(-c2ccc(OCc3ccccc3)cc2)oc1N1CCOCC1	SR-BI HDL uptake 71
COc1ccc(N2C(=O)/C(=C/c3ccc([N+](=O)[O-])cc3)C=C2c2ccccc2)cc1	SR-BI HDL uptake 96
CN(C(=O)c1ccc(NC(=O)Cc2cccc(NC(=O)C3CCN(C(=O)CCc4ccccc4)CC3)c2)cc1)C1CCCC1	SR-BI HDL uptake 71 (no result: GSK3beta inhib)
N#CC(c1cccc(Cl)c1)c1ccc2c(C(F)(F)F)cc(C(F)(F)F)nc2n1 (configuration not stated)	SR-BI HDL uptake 117 (no result: GSK3 alpha inh)
O=C(CCCN1C(=O)/C(=C/c2cccs2)SC1=S)NNC(=O)c1ccccc1O	SR-BI HDL uptake 104
COC(=O)c1sccc1NC(=O)COc1ccc(F)cc1Cl	none
O=C(CCCN1C(=O)/C(=C/c2cccs2)SC1=S)NNC(=O)c1ccncc1	none (no result: GSK3 alpha inh)
CCOc1ccccc1-c1c2cc(O)c(=O)cc-2oc2cc(O)c(O)cc12	SR-BI HDL uptake 73 (no result: GSK3 alpha inh, GSK3beta inhib)
COc1cc2ccccc2cc1C(=O)Nc1ccccc1N1CCN(S(C)(=O)=O)CC1	SR-BI HDL uptake 89
O=C(/C=C/c1cccc(Cl)c1Cl)OCC(=O)N1CCOCC1	none (no result: GSK3 alpha inh, GSK3beta inhib)
CC(=NCCCn1ccnc1)C1=C(O)c2ccccc2C1=O	SR-BI uptake up 61
C=C(NC(=O)C(=C)NC(=O)c1csc(C2=NC3c4csc(n4)C4NC(=O)c5csc(n5)C(C(C)(O)C(C)O)NC(=O)C5CSC(=N5)/C(=C/C)NC(=O)C(C(C)O)NC(=O)c5csc(n5)C3(CC2)NC(=O)C(C)NC(=O)C(=C)NC(=O)C(=C)NC(=O)C(C(C)C)NC2C=Cc3c(C(C)O)cc(nc3C2O)C(=O)OC4C)n1)C(N)=O (configuration not stated)	SR-BI uptake up 143 (no result: GSK3 alpha inh, GSK3beta inhib)
CN(C(=O)c1cccc(NC(=O)Cc2ccc(NC(=O)C3CCCN(C(=O)C4CCCC4)C3)cc2)c1)C1CCCC1 (configuration not stated)	none (no result: GSK3 alpha inh, GSK3beta inhib)
O=C(O)/C=C/C(=O)NNC(=O)c1cccc(Br)c1	none
C/C(=C\C(=O)c1ccc(Br)cc1)NNC(=O)c1ccccc1	SR-BI HDL uptake 86
COc1ccc(CCNC(=O)Nc2ccccc2[N+](=O)[O-])cc1	none
COc1cc(/C=N/NC(=O)c2cccc([N+](=O)[O-])c2)ccc1OCc1ccccc1	SR-BI HDL uptake 89
COc1cc(F)ccc1S(=O)(=O)N1CCN(C23CC4CC(CC(C4)C2)C3)CC1	none
CCC(c1nnc(SCC(=O)Nc2c(F)cccc2F)n1Cc1ccccc1)N(C)C (configuration not stated)	none (no result: SR-BI uptake up)
COc1ccc(-c2csc(C3=C(O)CN(Cc4ccc(Cl)cc4)C3=N)n2)cc1OC	SR-BI HDL uptake 87
CCSc1nnc(NC(=O)CCNS(=O)(=O)c2ccccc2F)s1	none
COc1ccc(-c2nn(-c3ccccc3)cc2/C=N/O)cc1OC	GSK3 alpha inh 73, GSK3beta inhib -56
COC(=O)c1c(NC(=O)c2ccccc2)sc2c1CC(C)(C)OC2	SR-BI HDL uptake 73

Screens from PubChem BioAssay.
